V-ATPase pH: regulators of yeast V-ATPase proton transport; response, % at 10 µM; S. cerevisiae, pHLuorin cytosolic pH fluorescence; AID 504577; 0.37% of 350,000 active; in the data active = response mostly above about 7.3%, no sharp cut-off; inactive = mostly below about 5.4%; also: actives read high
Yeast superoxide: yeast age-related superoxide inhibition as caloric restriction mimetic | superoxide response (% of plate mean), % at 10 µM | S. cerevisiae aged cells, superoxide DHE fluorescence; active compounds read low | 0.18% of 330,000 active;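 active = superoxide response under a set limit, about three screen SD below normal, cut at about 65% in these data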;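 also: yeast aged for seven days with compound at 30 °C before DHE staining; 100% = average MFI of all compound-treated wells on the plate with controls excluded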
T cruzi inh: T. cruzi replication inhibition | T. cruzi beta-gal in NIH3T3, luminescence, 90 h | inhibition, % (concentration not given with the values) | 1.4% of 300,000 active;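 active = mean inhibition across valid replicates above about 55%, limit read from the data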;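 also: signal also drops with host cell toxicity which is not excluded here; 0% = plate median of DMSO wells and 100% = zero luminescence signal; higher percent means less beta-gal luminescence so fewer parasites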
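Assay system: NIH/3T3 host cells with β-galactosidase reporter T. cruzi; input: 5,000 host fibroblasts per well; compound: single 50 nL compound addition per well in DMSO; timing: ≥90 h infection period, 3 h prior cell attachment; measured by: GalScreen β-gal luminescence, detergent lysis, 60 min; evaluation: percent inhibition of parasite-derived β-gal signal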
HIF act: HIF pathway transcriptional activation | U2OS HRE-luciferase reporter, luminescence; normalized: DMSO 0%, desferrioxamine 100% | activation, % at 7.5 µM (by protocol) | 0.32% of 300,000 active | AID 1910;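 active = mean activation of at least 10% of the iron chelator positive control signal, with at least half of replicates also reaching 10%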
AI-2 QS mod: modulates the Vibrio harveyi AI-2 quorum sensing system; 0.4% of 300,000 active; Vibrio harveyi JMH597 AI-2 luminescence/OD600 ratio, 9 h; active compounds read low; strain lacks LuxN and CqsS sensors; 0 = neutral-control median; activity change, % at 7.5 µM; in the data active = activity change below about -75%, passing the limit was not always enough;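 also: luminescence divided by OD600 gain over 9 h not by final OD600 alone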
NRP1-CendR mod: NRP-1/CendR interaction modulation | O14786 | FAM-RPARPAR peptide binding to NRP-1, fluorescence polarization | AID 602438 | 0.85% of 360,000 active | inhibition, % at 25 µM;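 active = inhibition or corrected inhibition above about 18%, plus a signal ratio from 0.5 to 1.5, limit read from the data, passing the limit was not always enough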
Target sequence (O14786 whole entry, looked up): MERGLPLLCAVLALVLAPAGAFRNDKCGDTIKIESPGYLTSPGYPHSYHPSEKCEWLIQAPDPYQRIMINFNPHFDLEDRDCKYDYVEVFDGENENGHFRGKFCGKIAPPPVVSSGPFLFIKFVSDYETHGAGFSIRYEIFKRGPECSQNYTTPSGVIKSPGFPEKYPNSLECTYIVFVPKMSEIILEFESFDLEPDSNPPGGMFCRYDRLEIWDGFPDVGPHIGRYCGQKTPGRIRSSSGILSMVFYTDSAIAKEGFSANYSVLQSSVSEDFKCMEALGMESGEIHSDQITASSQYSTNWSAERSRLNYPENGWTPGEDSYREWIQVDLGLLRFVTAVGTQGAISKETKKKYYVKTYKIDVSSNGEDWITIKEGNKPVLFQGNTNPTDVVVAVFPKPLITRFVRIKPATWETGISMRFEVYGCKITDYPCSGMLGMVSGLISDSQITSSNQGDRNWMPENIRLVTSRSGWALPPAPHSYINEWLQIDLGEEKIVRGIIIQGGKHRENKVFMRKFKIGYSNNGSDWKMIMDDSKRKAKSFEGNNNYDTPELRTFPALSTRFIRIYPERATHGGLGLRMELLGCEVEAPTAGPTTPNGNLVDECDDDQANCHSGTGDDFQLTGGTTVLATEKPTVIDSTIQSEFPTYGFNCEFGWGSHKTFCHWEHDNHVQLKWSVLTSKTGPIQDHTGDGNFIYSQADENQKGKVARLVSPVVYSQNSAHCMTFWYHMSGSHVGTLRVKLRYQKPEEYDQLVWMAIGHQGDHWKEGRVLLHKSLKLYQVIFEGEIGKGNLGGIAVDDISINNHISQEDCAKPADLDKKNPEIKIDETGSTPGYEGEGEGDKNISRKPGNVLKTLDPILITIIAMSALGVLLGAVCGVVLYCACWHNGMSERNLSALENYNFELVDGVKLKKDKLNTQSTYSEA
* marks the source's active call; other numbers are inactive results; ? = inconclusive; nt = not tested or not shown. This is a sample that favours compounds with a hit; in the whole collection about 3% have one here.

SMILES | V-ATPase pH | Yeast superoxide | T cruzi inh | HIF act | AI-2 QS mod | NRP1-CendR mod
CC(=O)Nc1ccc2nc3ccccc3nc2c1 | -0.7 | 52.0* | -1.8 | 2.5 | 11.2 | -2.8
CC1OC(CC(=O)O)CC2=C1C(=O)c1c(O)cccc1C2=O (stereo unspecified) | 116.6* | nt | nt | nt | nt | 34.6*
NS(=O)(=O)c1ccc(Nc2nc(-c3cccc([N+](=O)[O-])c3)cs2)cc1 | 4.1 | 92.0 | 57.8* | -6.5 | 1.8 | -0.4
O=[N+]([O-])c1nn(-c2ccccc2)[n+]([O-])c1N1CCN(c2ccccc2)CC1 | -0.6 | 97.5 | 84.7* | -0.2 | 17.3 | 0.7
COC(=O)c1ccccc1NS(=O)(=O)c1ccc(NC(C)=O)cc1 | -0.3 | 100.2 | -5.3 | -0.4 | 31.6 | 35.1*
O=C(CSc1nnc(COc2ccc(Cl)cc2)o1)N1CCCC1 | 1.9 | 119.0 | -15.2 | 0.0 | 27.7 | 17.8
COc1cc(/C=C(\C#N)c2nc3ccccc3[nH]2)ccc1Oc1ccc([N+](=O)[O-])cn1 | 1.8 | 109.5 | 61.6* | 0.6 | 15.7 | -31.6
Cc1nnc(SCC(=O)N2CCCC2)n1-c1ccc(F)cc1 | 1.4 | 102.0 | -30.4 | -0.2 | 0.7 | 0.0
CCc1ccc2oc(C(=O)N3CCN(c4ccc(OC)cc4)CC3)cc(=O)c2c1 | -4.1 | 116.7 | 5.9 | 0.2 | 25.5 | -4.9
CC1(c2ccc(OC(F)F)cc2)NC(=O)N(CC(=O)Nc2ccc(OC(F)F)cc2)C1=O (stereo unspecified) | 0.1 | 109.5 | 5.2 | 0.0 | -92.6* | 18.0*
C/C(Cn1nc([N+](=O)[O-])cc1C)=N\NC(=O)COc1ccc(Cl)cc1Cl | -2.4 | 55.0* | 7.7 | -0.3 | 0.2 | 5.1
CCN1/C(=C/c2ccc3cc(C)ccc3[n+]2CC)Sc2cc(C)ccc21 | 7.3 | nt | nt | nt | nt | -231.7
Cc1ccc(C)c(S(=O)(=O)N2CCN(C(=O)CCc3c[nH]c4ccccc34)CC2)c1 | 3.4 | 99.5 | nt | nt | nt | 2.5
N#Cc1c(N2CCOCC2)nc(N2CCCCC2)c2c1CCN(C1CCCCC1)C2 | nt | 94.4 | 70.7* | -0.4 | 23.0 | nt
Cc1ccc(NC(=O)C2CC(=O)N(Cc3ccccc3)C2)nc1 (stereo unspecified) | -0.6 | 104.9 | -10.3 | 0.1 | 8.8 | -4.8
CC(=O)NC1=C(NC2CCS(=O)(=O)C2)C(=O)c2ccccc2C1=O (stereo unspecified) | 6.1 | 187.7 | -17.8 | -1.8 | -2.2 | 2.4
Cc1ccc2nc3c(cc(C(N)=S)c(=N)n3CCCOC(C)C)c(=O)n2c1 | 3.1 | 116.8 | 63.8* | 0.4 | 24.3 | -54.8
Cc1nn(Cc2c(F)c(F)c(F)c(F)c2F)c(C)c1NC(=O)c1ccc(COc2cc(Cl)ccc2Cl)cc1 | 2.1 | 89.8 | 37.8 | 0.5 | 3.1 | -4.2
O=C(COC(=O)CNC(=O)c1ccc(Cl)cc1)Nc1ccc(Cl)cn1 | 13.2* | 114.1 | nt | nt | nt | 11.8
Cc1cccc(OCC(=O)Nc2ccccc2N2CCCCC2)c1C | 8.8* | 85.1 | 40.6 | -0.1 | 21.2 | -2.5
COCCNC(=O)Cn1c(=O)n(Cc2ccc(C(=O)NCCc3ccc(OC)c(OC)c3)cc2)c(=O)c2ccccc21 | -2.4 | 99.9 | 2.5 | -1.7 | 25.1 | 18.3
Cc1cccc(NC(=O)CN2C(=O)COc3ccc(Cl)cc32)c1 | -4.5 | 104.3 | 10.6 | -0.5 | 1.8 | 2.4
COC(=O)c1cc(S(=O)(=O)NCCCN2CCCC2=O)cn1C | 1.6 | 113.3 | -14.8 | 0.0 | 2.7 | -0.9
FC(F)c1nc2ccccc2[nH]1 | -1.5 | 119.9 | 0.6 | -0.3 | 13.0 | -3.0
CC(=O)C(=Cc1ccc(Cl)cc1)C(=O)c1ccccc1 | nt | nt | nt | nt | nt | 22.0*
SMILES | V-ATPase pH | Yeast superoxide | T cruzi inh | HIF act | AI-2 QS mod | NRP1-CendR mod
Cc1cc(NC(=O)CN2CCN(C/C=C/c3ccccc3)CC2)c([N+](=O)[O-])cc1C | -1.2 | 106.7 | 19.5 | -0.4 | 5.8 | 3.0
O=C(O)c1cccc(C(=O)O)n1 | nt | nt | -18.8 | 0.0 | 2.9 | nt
Cc1ccc(NC(=O)c2c(C(F)(F)F)nn(C)c2Cl)cc1C | 2.0 | 123.5 | -0.5 | 0.9 | 2.9 | -9.3
c1ccc(-c2nc(N3CCN(c4ccccc4)CC3)nc(-n3ccnc3)n2)cc1 | 2.8 | 89.9 | 60.2* | 0.0 | 16.4 | -0.4
N/C(=N\OC(=O)Cc1ccccc1[N+](=O)[O-])c1ccncc1 | -1.4 | 94.8 | 1.5 | 0.1 | 12.5 | 1.4
Cc1nn(-c2cc(N3CCCC3)ccc2[N+](=O)[O-])c(=O)c2ccccc12 | -0.1 | 112.3 | 2.5 | -1.1 | 14.4 | -0.2
CC(C)C[C@@H](C(=O)NC1CCN(Cc2ccccc2)CC1)N1C(=O)N2CCc3c([nH]c4ccccc34)[C@@]2(C)C1=O | 2.1 | 114.3 | 65.0* | -0.7 | 2.5 | -18.9
Nc1nc(N)c2cc(Sc3ccc4ccccc4c3)ccc2n1 | -0.1 | 113.5 | 58.5* | -2.4 | 4.1 | -7.7
Cc1cc(Nc2ccccc2)cc(=O)n1C | 1.4 | 79.3 | -3.5 | 41.1* | 14.1 | 14.2
Cc1ccc(NC(=O)N(Cc2ccco2)Cc2cc3cc(C)cc(C)c3nc2Cl)cc1 | nt | nt | 55.8* | 0.4 | 3.1 | nt
Cc1ccc(S(=O)(=O)NC(CN2CCOCC2)=NCCNS(=O)(=O)c2ccccc2)cc1 | -1.9 | 103.0 | 3.0 | 0.0 | 34.5 | 35.6*
COc1ccc(N(CC(O)CN2CCCCC2)S(=O)(=O)c2ccc(C)cc2)cc1 (stereo unspecified) | -0.7 | 108.2 | -24.0 | 0.0 | 13.8 | 23.9*
C[C@@H](C(=O)NC1CCN(Cc2ccccc2)CC1)N1C(=O)N2CCc3c([nH]c4ccccc34)[C@@]2(C)C1=O | -0.9 | 95.2 | 59.2* | -0.2 | 3.1 | -14.5
Cn1c(=O)c(=O)n(C)c2cc(N3CCOCC3)c(NS(=O)(=O)c3ccc([N+](=O)[O-])cc3)cc21 | 0.9 | 106.8 | -3.0 | 0.3 | 11.1 | 4.1
COC(=O)C1=C(C)N(c2cccc(C)c2)C(=O)/C1=C\c1cccs1 | 0.5 | 91.3 | 0.3 | -0.3 | -11.3 | 27.6*
CCn1c(N2CCC(Cc3ccccc3)CC2)nc2c1c(=O)[nH]c(=O)n2C | 1.0 | 117.5 | 7.1 | 17.0* | 25.9 | -0.6
NC(=O)CSc1nnc2n(-c3ccccc3)c(=O)c3c4c(sc3n12)CCCCC4 | 2.1 | 106.6 | 9.2 | -2.7 | 14.0 | -4.0
Cc1ccc(NC(=O)CCn2nnc3ccccc32)c(C)c1 | 0.0 | 111.8 | -7.3 | 1.4 | 7.0 | 4.5
O=C(NNC(=O)c1ccc([N+](=O)[O-])o1)c1ccccc1 | -0.3 | 129.6 | 58.2* | 0.2 | ? | 6.5
O=C([C@@H]1CC=C[C@@H]2CCN(C3CCCCC3)C(=O)[C@@H]21)N1CCN(c2ccccc2)CC1 | 5.3 | 86.7 | 1.8 | -0.3 | -0.8 | 23.4*
